The list is not random: actives were taken first. Their share in the collection is about 2.3%.
TCR-CD3 inh = inhibitors of human TCR-CD3 interaction, primary screen, biochemical, fluorescence, TAMRA-labeled TCR probe; T-cell receptor (TCR); inhibition, % at 9.4 µM; actives 0.37% (n = 360,000); AID 651800, 2012; in the data active = inhibition above about 19%;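 also: recombinant mutant TCR 2C K166C tagged with TAMRA read by polarization; 0% = receptor in buffer alone and 100% = receptor with positive control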
mABHD4 FP = ABHD4 inhibitors, primary screen, biochemical, fluorescence polarization, mouse. (Lyso)-N-acylphosphatidylethanolamine lipase (Mus musculus), Q8VD66. purified mABHD4, FP-Rh probe fluorescence polarization. inhibition, % at 8.92 µM. actives 0.54% (n = 370,000);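 active = inhibition exceeding the mean over every tested compound plus 3 SD, cut at about 30% in these data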;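 also: 0% = plate median of compound wells and 100% = S159A mutant with DMSO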
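Assay system: Wild-type mouse ABHD4 protein | Medium: HEPES pH 7.0 buffer, 150 mM NaCl, 0.01% Pluronic F-127 | Incubation: Enzyme–compound pre-incubation 45 min, then probe 60 min, both 25 °C | Technique: Fluorescence polarization with parallel and perpendicular emission, 525/598 nm | Evaluation: % inhibition of FP-Rh probe binding versus controls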
pPAFAH inh = pPAFAH enzyme inhibitors, primary screen, biochemical, fluorescence polarization, human | Platelet-activating factor acetylhydrolase (Homo sapiens), Q13093 | inhibition, % at 3.39 µM | recombinant pPAFAH, FP-rhodamine probe fluorescence polarization | actives 1.5% (n = 330,000) | AID 463082, 2010;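 active = inhibition above the mean inhibition across the screen plus 3 SD, cut at about 25% in these data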;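 also: inhibitors block binding of the rhodamine activity-based probe so polarization drops; 0% = enzyme with DMSO and 100% = wells lacking pPAFAH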
HTRA1 inhibitor = HTRA1 serine protease inhibitors, primary screen, biochemical, fluorescence polarization, HTS | actives 0.5% (n = 340,000) | recombinant HTRA1, FP-rhodamine activity-based probe | inhibition, % at 5.96 µM; in the data active = inhibition above about 36%;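 also: 0% = enzyme with DMSO and 100% = wells lacking enzyme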
Target sequence (Q92743 whole entry, looked up): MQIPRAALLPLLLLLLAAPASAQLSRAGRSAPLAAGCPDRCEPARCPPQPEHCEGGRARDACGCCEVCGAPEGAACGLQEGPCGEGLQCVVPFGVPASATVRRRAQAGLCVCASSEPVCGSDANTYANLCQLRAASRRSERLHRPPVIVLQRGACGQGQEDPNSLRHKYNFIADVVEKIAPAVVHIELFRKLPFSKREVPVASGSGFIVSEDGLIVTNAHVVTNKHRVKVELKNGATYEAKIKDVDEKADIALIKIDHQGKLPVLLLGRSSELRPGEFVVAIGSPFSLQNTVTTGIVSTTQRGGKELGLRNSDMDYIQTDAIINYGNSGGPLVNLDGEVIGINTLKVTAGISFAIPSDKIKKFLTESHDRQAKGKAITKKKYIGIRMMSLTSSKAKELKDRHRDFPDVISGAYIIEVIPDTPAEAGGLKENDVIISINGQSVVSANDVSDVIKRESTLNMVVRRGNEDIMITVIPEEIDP
SIAE primary = human SIAE inhibitors, primary screen, biochemical, fluorescence polarization, FP-Rh probe, 1536-well HTS | Sialate O-acetylesterase (Homo sapiens), Q9HAT2 | SIAE FP-Rh probe binding | inhibition, % at 9.66 µM | actives 0.69% (n = 370,000) | AID 1053197, 2014;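 active = inhibition above a cutoff: mean of compounds within the control limits plus 3 SD of those, cut at about 17% in these data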;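 also: 0% = plate median of compound wells and 100% = probe without SIAE protein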
SIAE confirm = human SIAE inhibitors, retest, confirmation, biochemical, fluorescence polarization, FP-Rh probe, triplicate. shares compounds with SIAE primary. SIAE FP-Rh activity-based probe. inhibition, % at 9.66 µM. actives 13% (n = 2,300);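 active = mean inhibition of the replicates above the hit cutoff set in the primary screen, cut at about 17% in these data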;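 also: 0% = SIAE with DMSO and probe and 100% = probe without SIAE; inhibitors lower polarization as more probe stays unbound to SIAE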
Starred values were filed as active, the others as inactive; · = not tested or not shown.

SMILES | TCR-CD3 inh | mABHD4 FP | pPAFAH inh | HTRA1 inhibitor | SIAE primary | SIAE confirm
CCN(CC)CCCNC(=O)CC1Oc2ccccc2NC1=O (stereo not drawn) | · | 3 | · | · | -3 | ·
O=C(N/N=C/c1ccc(O)c(Br)c1)c1cc2c(ccc3ccccc32)o1 | -12 | -3 | · | -4 | 1 | ·
O=C1NN(c2ccccc2)C(=O)/C1=C\c1ccccc1 | 1 | 9 | · | 6 | 0 | ·
CC(=O)c1sc(N/N=C\c2ccc(Br)cc2)nc1C | 10 | 18 | 6 | -6 | 16 | ·
COc1ccc(N2CCN(C(=O)c3cccc(S(=O)(=O)N4CCc5ccccc54)c3)CC2)cc1 | -3 | 0 | 3 | -7 | 90* | 8
Cc1nc(N)sc1-c1csc(Nc2cccc(O)c2)n1 | 5 | 21 | 14 | 16 | 17* | -3
CCC(c1ccccc1)c1noc(CCN(CC)CC)n1 (stereo not drawn) | -3 | -4 | · | -1 | 20* | 0
CC(C)Cc1nnc(NC(=O)CCNC(=O)c2ccco2)s1 | 2 | -1 | 2 | 1 | 29* | 1
O=C(Nc1nc2ccccc2[nH]1)C12CC3CC(CC(C3)C1)C2 | 2 | 7 | -3 | -8 | 18* | -5
COC(=O)[C@@]12C[C@@H](CC(=O)NCc3ccc(C)o3)C(=O)N(Cc3ccc4c(c3)OCO4)C1=CCC(C)(C)C2 | -5 | 2 | · | · | 17* | 6
O=C(N/N=C/C=C/c1ccco1)c1cccc([N+](=O)[O-])c1 | 3 | 14 | 20 | 19 | 17* | -6
Cc1ccc(NC(=S)NC2CC3CCCC(C2)N3Cc2ccco2)cc1 (stereo not drawn) | -4 | 1 | 1 | -2 | 26* | 3
CC(C)NC(=O)N(C)C[C@H]1OCCCC[C@@H](C)Oc2ccc(N(C)C)cc2C(=O)N([C@H](C)CO)C[C@@H]1C | 6 | 1 | · | · | -3 | ·
COc1ccc(OC)c(Nc2nc(-c3cccs3)cs2)c1 | 0 | 27 | 21 | 10 | 20* | 2
Cn1c2ccccc2c2cc(/C=N/NC(=O)c3ccc(N)cc3)ccc21 | 7 | 18 | 31* | 0 | 24* | -3
CC(C)(C)c1ccc(C(=O)NCC(=O)N2CCCCCC2)cc1 | 1 | 5 | 3 | -6 | 21* | -2
COC(=O)[C@]12C[C@H](CC(=O)N3CCCC3)C(=O)N(Cc3ccccc3)C1=C[C@H](COCc1ccccc1)O[C@@H]2C | · | 6 | · | · | 1 | ·
CCC(=O)c1ccc(OCC(=O)OCC(=O)NCCC2=CCCCC2)cc1 | -3 | -7 | 3 | 2 | 2 | ·
CC1(C)CC(NC(=O)c2ccccc2)CC(C)(C)N1 | 1 | -1 | 8 | 5 | 0 | ·
C#CCC1c2ccccc2CCN1CC=C (stereo not drawn) | 9 | -2 | · | · | 7 | ·
COc1ccc(-n2ccnc(SCC(=O)NC3CCCC3)c2=O)cc1 | 3 | 7 | -3 | -3 | 3 | ·
Cc1ccsc1C(=O)OCC(=O)NC1CCCCC1C (stereo not drawn) | -2 | 3 | 24 | 1 | 5 | ·
CC(C)C[C@@H]1Cc2[nH]c(=S)[nH]c(=O)c2[C@H](C)O1 | -1 | 4 | · | · | 6 | ·
COCCNc1nc(NCCOc2ccccc2Cl)c2sc(-c3ccccc3)cc2n1 | 1 | 13 | · | · | 20* | 26*
Nc1nc2c(ncn2[C@@H]2O[C@H](C(=O)N[C@H](Cc3ccccc3)C(=O)NC3CCCCC3)[C@@H](O)[C@H]2O)c(=O)[nH]1 | 0 | 7 | · | · | 32* | 35*
SMILES | TCR-CD3 inh | mABHD4 FP | pPAFAH inh | HTRA1 inhibitor | SIAE primary | SIAE confirm
Cc1ccc(S(=O)(=O)/N=C2\C=C(NS(=O)(=O)c3ccccc3)C(=O)c3ccccc32)cc1 | -1 | 27 | · | -2 | -6 | ·
COc1ccccc1N1CCN(/N=C/c2cc(OC)c(O)c(OC)c2)CC1 | -8 | 7 | 9 | 2 | 20* | -2
Nn1c(Nc2ccccc2)nc2ccccc21 | -2 | 4 | 0 | -1 | 23* | 0
CCCC1CCC2(CCC(=O)N2CCC#N)CC1 (stereo not drawn) | · | 9 | · | · | -7 | ·
COc1ccc(-c2nc(SCC(=O)NC3CCCC3)c(-c3ccc(OC)cc3)[nH]2)cc1 | -2 | 9 | 4 | 7 | 18* | 6
CC(C)N1CCc2c(-c3nc4ccccc4s3)csc2C1 | · | 2 | · | · | 5 | ·
CC(C)NC(=S)Nc1ccc2cn[nH]c2c1 | 11 | 0 | 0 | 9 | 19* | -6
COC(=O)[C@]12CCCCC=C1N(Cc1ccc(OC)cc1)C(=O)[C@@H]2CC(=O)NCc1cccs1 | · | -2 | · | · | -1 | ·
CC(C)CN1C(=O)[C@]2(CC(=O)N(C)C2c2ccccc2)c2cc(-n3cc(CCCC#N)nn3)ccc21 (stereo partly drawn) | · | 3 | · | · | 0 | ·
O=C(NC(=S)NNC(=O)c1cccs1)c1ccco1 | 8 | 12 | -1 | 3 | 19* | 3
O=C(O)c1ccc(NCc2cccs2)cc1 | -2 | -2 | 2 | 6 | 18* | -2
O=C(CCCCCBr)N1CCC(CC2CC(c3ccc(Cl)cc3)=NO2)(C(=O)NCC2CCCCC2)CC1 (stereo not drawn) | 0 | 2 | 15 | -6 | -9 | ·
Cc1ccc(NC(=O)CSc2nccn2Cc2ccccc2)cc1C | 1 | 0 | 7 | -22 | 18* | 3
CN1C(=O)c2cc(NC(=O)Nc3ccccc3F)ccc2OC[C@H]2O[C@@H](CC(=O)NCc3ccc(-c4ccccc4)cc3)CC[C@@H]21 | · | -4 | · | · | -18 | ·
COC(=O)C[C@H]1CC[C@@H]2[C@H](COC[C@H](O)CN2S(=O)(=O)c2ccccc2OC)O1 | -12 | -12 | · | · | -1 | ·
Cc1ccc2nc(CN(C)C(=O)[C@@H](Cc3ccccc3)NC(=O)[C@H]3O[C@@H](n4cnc(C(N)=O)n4)[C@H](O)[C@@H]3O)[nH]c2c1 | -1 | -9 | · | · | 68* | 74*
CC(C)N(Cc1nc2ccccc2c(=O)[nH]1)C(=O)c1ccc(NC(=O)CSc2nnnn2C)cc1 | -2 | 0 | 1 | -4 | 18* | -4
COCCCN1C(=O)[C@H](CC(=O)NCc2cccs2)[C@]2(C(=O)OC)CCCCC=C12 | · | 5 | · | · | -3 | ·
Cc1ccc(S(=O)(=O)NCCCN(C)C)cc1 | 3 | -2 | -2 | 1 | 19* | 0
CNC(=S)N/N=C/c1cn(Cc2ccc(F)cc2)c2ccccc12 | -1 | 20 | 7 | 5 | 19* | 9
COc1cccc(-c2cc(CNC(=O)[C@H]3O[C@@H](n4cnc5c(N)ncnc54)[C@H](O)[C@@H]3O)no2)c1 | -6 | -2 | · | · | 20* | 25*
O=C1Nc2ccc(Br)cc2/C1=C/C(=O)c1ccc2c(c1)OCO2 | 10 | 7 | 11 | -27 | 19* | 2
COC(=O)[C@]12CCCCC=C1N(Cc1ccc(OC)cc1)C(=O)[C@@H]2CC(=O)N1CCC(c2ccccc2)CC1 | · | -5 | · | · | -2 | ·

Screening data deposited in PubChem BioAssay by The Scripps Research Institute Molecular Screening Center.
